Source: paper PMC3128676 (Angewandte Chemie (International ed. in English), 2011)
“Also recorded” adds a separate entry of the source.

Assays:
[1] = In vivo biodistribution and clearance in SD rats; design: species or system Sprague-Dawley (SD) rats; conditions: Rat, 4 h postinjection
In short: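 Sprague-Dawley male rats (250 to 300 g) received 40 pmol/g fluorophore in saline i.v. and were imaged with the FLARE system on surgically exposed organs. Excitation was 14 mW/cm2 of 745–779 nm light, with emission through an 800–848 nm bandpass and exposure held constant. CBR = (FL–BG)/BG was scored relative to abdominal wall. N = 5.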

[2] = in dimethyl sulfoxide; cited from earlier work
[3] = Optical property measurements in 100% FBS at 37°C; format: physicochemical; conditions: for Stokes Shift / λem / λexc / ε (extinction coefficient) / Φ (fluorescence quantum yield): 100% FBS; for ε (extinction coefficient): 50 mM HEPES pH 7.4, 37°C; for Φ (fluorescence quantum yield): ICG in DMSO as standard
In short: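 Spectra were taken at 37°C in 100% FBS buffered with 50 mM HEPES, pH 7.4, on fiberoptic absorbance (200–1100 nm) and fluorescence (350–1000 nm) spectrometers. Excitation was a 770 nm laser diode set to 8 mW. […] Dyes available only as NHS ester were first hydrolysed to acid in 50 mM borate, pH 9.0, for 3 h.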

Stability in warm serum = format: in vitro ADME, bovine; conditions: 100% FBS, up to 4 h
[4] = In vivo biodistribution and clearance in CD-1 mice; conditions: for CBR Bl (bladder) relative to abdominal wall / CBR He/Lu (heart/lungs) relative to abdominal wall / CBR In (intestine) relative to abdominal wall / CBR Li (liver) relative to abdominal wall / CBR Re (rectum) relative to abdominal wall / CBR Sk/Mu (skin/muscle) relative to abdominal wall / CBR Sp (spleen) relative to abdominal wall / Carcass (retention) / Eliminated (from the body into urine): Mouse; for CBR Bl (bladder) relative to abdominal wall / CBR He/Lu (heart/lungs) relative to abdominal wall / CBR In (intestine) relative to abdominal wall / CBR Li (liver) relative to abdominal wall / CBR Re (rectum) relative to abdominal wall / CBR Sk/Mu (skin/muscle) relative to abdominal wall / CBR Sp (spleen) relative to abdominal wall / Carcass (retention) / Eliminated (from the body into urine) / Uptake in intestine / Uptake in kidneys / Uptake in liver: 4 h postinjection; for half-life: blood; for half-life / tissue uptake at 4 h: 40 pmol/g; for Route of elimination (renal clearance), in words: mice, 4 h; for β-phase blood half-life (t1/2β): CD-1 mice, 40 pmol/g i.v.
In short: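 CD-1 male mice (25 to 30 g) received 40 pmol/g fluorophore in saline i.v. and were imaged with the FLARE system on surgically exposed organs. Excitation was 14 mW/cm2 of 745–779 nm-filtered light, with emission through an 800–848 nm bandpass and exposure and normalization held constant. ROI fluorescence and background gave CBR = (FL–BG)/BG, scored against abdominal wall. N = 5, mean ± S.D.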

serum proteins = format: in vitro ADME, bovine; conditions: 4 h incubation in 100% FBS

| CBR Bl (bladder) relative to abdominal wall [1] | CBR He/Lu (heart/lungs) relative to abdominal wall [1] | CBR In (intestine) relative to abdominal wall [1] | CBR Li (liver) relative to abdominal wall [1] | CBR Re (rectum) relative to abdominal wall [1] | CBR Sk/Mu (skin/muscle) relative to abdominal wall [1] | CBR Sp (spleen) relative to abdominal wall [1] | Stokes Shift [3] [nm] | λem [3] [nm] | λexc [3] [nm] | ε (extinction coefficient) [3] | Φ (fluorescence quantum yield) [3] [%] | Decomposition (Stability in warm serum) [%] | CBR Bl (bladder) relative to abdominal wall [4] | CBR He/Lu (heart/lungs) relative to abdominal wall [4] | CBR In (intestine) relative to abdominal wall [4] | CBR Li (liver) relative to abdominal wall [4] | CBR Re (rectum) relative to abdominal wall [4] | CBR Sk/Mu (skin/muscle) relative to abdominal wall [4] | CBR Sp (spleen) relative to abdominal wall [4] | Molecule | also measured |
| --- | --- | --- | --- | --- | --- | --- | --- | --- | --- | --- | --- | --- | --- | --- | --- | --- | --- | --- | --- | --- | --- |
| – (–, 0 to 1) | – (–, 0 to 1) | +++ (+++, > 5) | ++ (++, 2 to 5) | + (+, 1 to 2) | – (–, 0 to 1) | – (–, 0 to 1) | 15 | 822 | 807 | 121,000 M^-1cm^-1 | 9.3 | 5.9 | – (–, 0 to 1) | – (–, 0 to 1) | +++ (+++, > 5) | ++ (++, 2 to 5) | + (+, 1 to 2) | – (–, 0 to 1) | – (–, 0 to 1) | CC1(C)C(/C=C/C=C/C=C/C=C2\N(CCCCS(=O)(=O)O)c3ccc4ccccc4c3C2(C)C)=[N+](CCCCS(=O)(=O)[O-])c2ccc3ccccc3c21 [ICG, indocyanine green] | Φ (fluorescence quantum yield) of calibration standard [2]: 13%; Carcass (retention) [4]: 97.1 ± 9.4 %ID; Eliminated (from the body into urine) [4]: 2.2 ± 0.9 %ID; half-life ([4]; male, CD-1, mouse, iv): 3.6 min; tissue uptake at 4 h ([4]; male, CD-1, mouse, intestine, intravenous): 62 ± 6.6 %ID/g; tissue uptake at 4 h ([4]; male, CD-1, mouse, kidneys, intravenous): 5.9 ± 1 %ID/g; tissue uptake at 4 h ([4]; male, CD-1, mouse, liver, intravenous): 27.1 ± 0.5 %ID/g; Route of elimination (renal clearance), in words [4]: undetectable in urine; half-life ([4]; mouse, intravenous): 2 to 5 min; Serum protein binding (HD shift by GFC) (serum proteins): significant HD shift |
| – (–, 0 to 1) | – (–, 0 to 1) | +++ (+++, > 5) | – (–, 0 to 1) | ++ (++, 2 to 5) | – (–, 0 to 1) | – (–, 0 to 1) | 16 | 800 | 784 | 240,000 M^-1cm^-1 | 16.9 | 4.4 | ++ (++, 2 to 5) | – (–, 0 to 1) | ++ (++, 2 to 5) | – (–, 0 to 1) | +++ (+++, > 5) | – (–, 0 to 1) | – (–, 0 to 1) | IRDye™800-RS carboxylic acid [RS800] | β-phase blood half-life (t1/2β) [4]: 11.2 min; Carcass (retention) [4]: 79.0 ± 4.1 %ID; Eliminated (from the body into urine) [4]: 15.5 ± 1.2 %ID; Renal filtration / renal excretion ([4]; approximate, discussion statement): ≈ 20% |
| +++ (+++, > 5) | – (–, 0 to 1) | +++ (+++, > 5) | + (+, 1 to 2) | + (+, 1 to 2) | + (+, 1 to 2) | – (–, 0 to 1) | 14 | 800 | 786 | 237,000 M^-1cm^-1 | 14.2 | 4.0 | +++ (+++, > 5) | – (–, 0 to 1) | +++ (+++, > 5) | – (–, 0 to 1) | ++ (++, 2 to 5) | + (+, 1 to 2) | – (–, 0 to 1) | CC1(C)C(=CC=C2CCCC(C=CC3=[N+](CCCCCC(=O)[O-])c4ccc(S(=O)(=O)[O-])cc4C3(C)C)=C2Oc2ccc(S(=O)(=O)[O-])cc2)N(CCCCS(=O)(=O)[O-])c2ccc(S(=O)(=O)[O-])cc21.[Na+].[Na+].[Na+].[Na+] [CW800, IRDye™800-CW carboxylic acid] | Uptake in intestine [4]: 28.5 ± 7.0 %ID/g; Uptake in kidneys [4]: 7.3 ± 1.3 %ID/g; Uptake in liver [4]: 11.4 ± 0.8 %ID/g; β-phase blood half-life (t1/2β) [4]: 18.5 min; Carcass (retention) [4]: 52.4 ± 9.6 %ID; Eliminated (from the body into urine) [4]: 44.0 ± 4.6 %ID |
| +++ (+++, > 5) | – (–, 0 to 1) | – (–, 0 to 1) | – (–, 0 to 1) | – (–, 0 to 1) | – (–, 0 to 1) | – (–, 0 to 1) | 16 | 788 | 772 | 249,000 M^-1cm^-1 | 15.1 | 5.5 | +++ (+++, > 5) | – (–, 0 to 1) | – (–, 0 to 1) | – (–, 0 to 1) | – (–, 0 to 1) | – (–, 0 to 1) | – (–, 0 to 1) | CC1(C)C(/C=C/C2=C(Oc3ccc(CCC(=O)O)cc3)C(=C/C=C3/N(CCC[N+](C)(C)C)c4ccc(S(=O)(=O)O)cc4C3(C)C)/CCC2)=[N+](CCC[N+](C)(C)C)c2ccc(S(=O)(=O)O)cc21 [ZW800-1] | Carcass (retention) ([1]; not measured directly): 14.8 ± 6.5 %ID; Eliminated ([1]; not measured directly): 83.4 ± 15.9 %ID; Product of extinction coefficient and quantum yield in serum, relative to ICG ([3]; in serum): over 3 fold; Found in urine ([4]; 1 h post-injection): 51.3 ± 9.7 %ID; Uptake in intestine [4]: 0.7 ± 0.4 %ID/g; Uptake in kidneys [4]: 9.8 ± 2.2 %ID/g; Uptake in liver [4]: 0.9 ± 0.1 %ID/g; β-phase blood half-life (t1/2β) [4]: 15.1 min; Carcass (retention) [4]: 12.4 ± 3.4 %ID; Eliminated (from the body into urine) [4]: 86.0 ± 15.4 %ID; Route of elimination (renal clearance), in words [4]: exclusively cleared by the kidneys; also recorded: mostly renally cleared; Serum protein binding (HD shift by GFC) (serum proteins): does not exhibit protein binding; also recorded: no serum protein binding; also recorded: did not adsorb to serum proteins |
